Measured values from ChEMBL document CHEMBL1138361, “4-acyl-1-(4-aminoalkoxyphenyl)-2-ketopiperazines as a novel class of non-brain-penetrant histamine H3 receptor antagonists” (J Med Chem, 2007).

Columns and labels:
[1] = Partition coefficient, log D at pH 7.4; assay type: physicochemical; conditions: octanol/water
In short: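 Compound in phosphate buffer was shaken with buffer-saturated octanol (3 × 50 inversions). Phases were separated by centrifugation at 300g for 15 min. Both phases were quantified by HPLC, and log D was calculated from peak areas normalized to injection volume.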

[2] = Cmax in CD Sprague-Dawley rat at 3.0 mg/kg, po; assay type: ADME, organism-based; parameters: dose 3 mg/kg, route oral; conditions: in vivo
In short: (§1)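 Single iv and oral doses given to male CD Sprague-Dawley rats (1 mg/kg iv, 3 mg/kg po) and male Beagle dogs (1 mg/kg iv, 2 mg/kg po). Vehicle was a DMSO-PEG 200-water (5:45:50) solution. Serial and terminal blood samples were taken at time points up to 7, 12 or 24 h postdose.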

[3] = Oral bioavailability in CD Sprague-Dawley rat at 3.0 mg/kg, po; assay type: ADME, organism-based; conditions: in vivo; in short: as §1
[4] = AUC in CD Sprague-Dawley rat at 3.0 mg/kg, po; assay type: ADME, organism-based; parameters: dose 3 mg/kg, route oral; conditions: plasma; in short: as §1
[5] = Half life in CD Sprague-Dawley rat at 1.0 mg/kg, iv; assay type: ADME, organism-based; parameters: dose 1 mg/kg, route intravenous; conditions: in vivo; in short: as §1
[6] = Clearance in CD Sprague-Dawley rat at 1.0 mg/kg, iv; assay type: ADME, organism-based; parameters: dose 1 mg/kg, route intravenous; conditions: in vivo; in short: as §1
[7] = Tmax in CD Sprague-Dawley rat at 1.0 mg/kg, iv; assay type: ADME, organism-based; parameters: dose 1 mg/kg, route intravenous; conditions: in vivo; in short: as §1
[8] = Cmax in CD Sprague-Dawley rat at 1.0 mg/kg, iv; assay type: ADME, organism-based; parameters: dose 1 mg/kg, route intravenous; conditions: in vivo; in short: as §1
[9] = AUC in CD Sprague-Dawley rat at 1.0 mg/kg, iv; assay type: ADME, organism-based; parameters: dose 1 mg/kg, route intravenous; conditions: plasma; in short: as §1
[10] = Volume of distribution in CD Sprague-Dawley rat at 1.0 mg/kg, iv; assay type: ADME, organism-based; parameters: dose 1 mg/kg, route intravenous; conditions: in vivo; in short: as §1
[11] = Tmax in CD Sprague-Dawley rat at 3.0 mg/kg, po; assay type: ADME, organism-based; parameters: dose 3 mg/kg, route oral; conditions: in vivo; in short: as §1
[12] = AUC in Beagle dog at 1.0 mg/kg, iv; assay type: ADME, organism-based, Canis lupus familiaris; parameters: dose 1 mg/kg, route intravenous; conditions: plasma; in short: as §1
[13] = Ratio of drug level in brain to blood in CD Sprague-Dawley rat at 1 mg/kg, iv after 5 mins; assay type: ADME, organism-based; parameters: dose 1 mg/kg, route intravenous; conditions: brain and blood
In short: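 Male CD Sprague-Dawley rats were dosed iv in DMSO-PEG 200-water (5:45:50). Blood and brain were collected 5 min postdose under terminal isoflurane anesthesia. Blood was protein-precipitated; brain was homogenized and extracted. Parent drug was quantified by LCMS/MS.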

[14] = Oral bioavailability in Beagle dog at 2.0 mg/kg, po; assay type: ADME, organism-based, Canis lupus familiaris; conditions: in vivo; in short: as §1
[15] = Cmax in Beagle dog at 2.0 mg/kg, po; assay type: ADME, organism-based, Canis lupus familiaris; parameters: dose 2 mg/kg, route oral; conditions: in vivo; in short: as §1
[16] = AUC in Beagle dog at 2.0 mg/kg, po; assay type: ADME, organism-based, Canis lupus familiaris; parameters: dose 2 mg/kg, route oral; conditions: plasma; in short: as §1
[17] = Half life in Beagle dog at 1.0 mg/kg, iv; assay type: ADME, organism-based, Canis lupus familiaris; parameters: dose 1 mg/kg, route intravenous; conditions: in vivo; in short: as §1
[18] = Volume of distribution in Beagle dog at 1.0 mg/kg, iv; assay type: ADME, organism-based, Canis lupus familiaris; parameters: dose 1 mg/kg, route intravenous; conditions: in vivo; in short: as §1
[19] = Tmax in Beagle dog at 2.0 mg/kg, po; assay type: ADME, organism-based, Canis lupus familiaris; parameters: dose 2 mg/kg, route oral; conditions: in vivo; in short: as §1
[20] = Cmax in Beagle dog at 1.0 mg/kg, iv; assay type: ADME, organism-based, Canis lupus familiaris; parameters: dose 1 mg/kg, route intravenous; conditions: in vivo; in short: as §1
[21] = Clearance in Beagle dog at 1.0 mg/kg, iv; assay type: ADME, organism-based, Canis lupus familiaris; parameters: dose 1 mg/kg, route intravenous; conditions: in vivo; in short: as §1
[22] = Tmax in Beagle dog at 1.0 mg/kg, iv; assay type: ADME, organism-based, Canis lupus familiaris; parameters: dose 1 mg/kg, route intravenous; conditions: in vivo; in short: as §1

Which logD [1] does the source give for CC(C)N1CCC(Oc2ccc(N3CCN(C(=O)c4ccc(C#N)cc4)CC3=O)cc2)CC1 here?
Its logD is -0.64.

Which logD [1] does the source give for O=C(c1ccncc1)N1CCN(c2ccc(OCCCN3CCCCC3)cc2)C(=O)C1 here?
Its logD is -1.6.

For O=C(c1cnn2cccnc12)N1CCN(c2ccc(OCCCN3CCCCC3)cc2)C(=O)C1, which logD [1] is on record?
The logD was -1.1.

With O=C(c1ccc(F)cc1)N1CCN(c2ccc(OCCCN3CCCCCC3)cc2)C(=O)C1 as the compound, how does the logD [1] read?
The logD was -0.47.

With O=C(c1cc(F)cc(F)c1)N1CCN(c2ccc(OCCCN3CCCCCC3)cc2)C(=O)C1 as the compound, how does the logD [1] read?
Its logD is 0.24.

With O=C(c1ccc(F)cc1F)N1CCN(c2ccc(OCCCN3CCCCCC3)cc2)C(=O)C1 as the compound, how does the logD [1] read?
Its logD is 0.15.

For C[C@@H]1CCCN1CCCOc1ccc(N2CCN(C(=O)c3ccc(C#N)cc3)CC2=O)cc1.O=CO, which Cmax [2] is on record?
The Cmax was 52 ng/mL.

What about the bioavailability [3] of the same compound?
Its bioavailability is 7%.

What about the AUC [4] of the same compound?
Its AUC is 441 ng·h/mL.

And the logD [1]?
Its logD is -0.59.

And the half-life [5]?
Its half-life is 1.8 h.

And the clearance [6]?
The clearance was 13 mL/min/kg.

What about the Tmax [7] of the same compound?
The Tmax was 4.8 min.

And the Cmax [8]?
The Cmax was 729 ng/mL.

What about the AUC [9] of the same compound?
The AUC was 1190 ng·h/mL.

And the Vd [10]?
The Vd was 2.1 L/kg.

And the Tmax [11]?
The Tmax was 7 h.

With C[C@@H]1CCCN1CCCOc1ccc(N2CCN(C(=O)c3cc(F)cc(F)c3)CC2=O)cc1 as the compound, how does the logD [1] read?
Its logD is -0.02.

With N#Cc1ccc(C(=O)N2CCN(c3ccc(OC4CCN(C5CCC5)CC4)cc3)C(=O)C2)cc1.O=CO as the compound, how does the AUC [12] read?
Its AUC is 1100 ng·h/mL.

And the Kp at 5 min [13]?
The Kp at 5 min was 0.2.

What about the bioavailability [14] of the same compound?
The bioavailability was 69%.

And the Cmax [2]?
Its Cmax is 149 ng/mL.

What about the AUC [4] of the same compound?
Its AUC is 1150 ng·h/mL.

What about the Cmax [15] of the same compound?
Its Cmax is 294 ng/mL.

And the logD [1]?
Its logD is 0.38.

What about the AUC [16] of the same compound?
The AUC was 1540 ng·h/mL.

And the half-life [17]?
Its half-life is 2.3 h.

And the half-life [5]?
Its half-life is 1.4 h.

And the Vd [18]?
The Vd was 2.3 L/kg.

What about the Tmax [19] of the same compound?
The Tmax was 1 h.

And the Cmax [20]?
Its Cmax is 419 ng/mL.

What about the clearance [21] of the same compound?
The clearance was 15 mL/min/kg.

And the clearance [6]?
Its clearance is 27 mL/min/kg.

What about the Tmax [22] of the same compound?
Its Tmax is 4.8 min.

What about the Tmax [7] of the same compound?
Its Tmax is 4.8 min.

And the Cmax [8]?
Its Cmax is 350 ng/mL.

And the AUC [9]?
Its AUC is 601 ng·h/mL.

What about the Vd [10] of the same compound?
The Vd was 2.2 L/kg.

And the Tmax [11]?
Its Tmax is 1 h.

For O=C(c1cc(F)cc(F)c1)N1CCN(c2ccc(OC3CCN(C4CCC4)CC3)cc2)C(=O)C1, which logD [1] is on record?
Its logD is 0.99.

For C[C@@H]1CCCN1CCCOc1ccc(N2CCN(C(=O)c3ccc(F)cc3F)CC2=O)cc1.O=CO, which AUC [12] is on record?
Its AUC is 2160 ng·h/mL.

And the Kp at 5 min [13]?
The Kp at 5 min was 0.2.

What about the bioavailability [14] of the same compound?
The bioavailability was 100%.

And the Cmax [2]?
The Cmax was 109 ng/mL.

And the bioavailability [3]?
Its bioavailability is 48%.

And the AUC [4]?
The AUC was 753 ng·h/mL.

And the Cmax [15]?
The Cmax was 734 ng/mL.

What about the logD [1] of the same compound?
Its logD is -0.08.

What about the AUC [16] of the same compound?
Its AUC is 4800 ng·h/mL.

And the half-life [17]?
Its half-life is 4.3 h.

What about the half-life [5] of the same compound?
Its half-life is 1.1 h.

And the Vd [18]?
The Vd was 2.3 L/kg.

And the Tmax [19]?
The Tmax was 4 h.

What about the Cmax [20] of the same compound?
Its Cmax is 414 ng/mL.

And the clearance [21]?
Its clearance is 6.5 mL/min/kg.

What about the clearance [6] of the same compound?
Its clearance is 31 mL/min/kg.

And the Tmax [22]?
The Tmax was 4.8 min.

And the Tmax [7]?
The Tmax was 4.8 min.

What about the Cmax [8] of the same compound?
The Cmax was 291 ng/mL.

And the AUC [9]?
Its AUC is 682 ng·h/mL.

And the Vd [10]?
The Vd was 2 L/kg.

What about the Tmax [11] of the same compound?
Its Tmax is 4 h.

Which logD [1] does the source give for C[C@H]1CCCN1CCCOc1ccc(N2CCN(C(=O)c3ccc(F)cc3)CC2=O)cc1 here?
Its logD is -0.18.

Which logD [1] does the source give for O=C(c1ccc(F)cc1F)N1CCN(c2ccc(OC3CCN(C4CCC4)CC3)cc2)C(=O)C1 here?
Its logD is 0.95.

With C[C@H]1CCCN1CCCOc1ccc(N2CCN(C(=O)c3ccc(C#N)cc3)CC2=O)cc1 as the compound, how does the logD [1] read?
Its logD is -0.6.

With C[C@H]1CCCN1CCCOc1ccc(N2CCN(C(=O)c3ccc(F)cc3F)CC2=O)cc1 as the compound, how does the logD [1] read?
The logD was -0.13.

For O=C(c1ccc(Cl)cc1)N1CCN(c2ccc(OC3CCN(C4CCCC4)CC3)cc2)C(=O)C1, which logD [1] is on record?
Its logD is 1.52.

For O=C(c1ccc(F)cc1)N1CCN(c2ccc(OC3CCN(C4CCCC4)CC3)cc2)C(=O)C1, which logD [1] is on record?
The logD was 0.88.

Which logD [1] does the source give for N#Cc1ccc(C(=O)N2CCN(c3ccc(OC4CCN(C5CCCC5)CC4)cc3)C(=O)C2)cc1 here?
The logD was 0.37.

For O=C(c1ccc(F)cc1)N1CCN(c2ccc(OCCCN3CCCCC3)cc2)C(=O)C1, which “Log D” value [1] is on record?
The value was 0.11.

And the half-life [17]?
Its half-life is 4.3 h.

What about the Vd [18] of the same compound?
The Vd was 2.9 L/kg.

And the clearance [21]?
The clearance was 9 mL/min/kg.

With N#Cc1ccc(C(=O)N2CCN(c3ccc(OCCCN4CCCC4)cc3)C(=O)C2)cc1 as the compound, how does the logD [1] read?
The logD was -1.07.

Which logD [1] does the source give for CS(=O)(=O)c1ccc(C(=O)N2CCN(c3ccc(OC4CCN(C5CCCC5)CC4)cc3)C(=O)C2)cc1 here?
Its logD is -0.46.

With O=C(c1ccc(F)cc1)N1CCN(c2ccc(OCCCN3CCCCC3)cc2)C(=O)C1.O=CO as the compound, how does the AUC [12] read?
Its AUC is 1570 ng·h/mL.

What about the Kp at 5 min [13] of the same compound?
Its Kp at 5 min is 0.3.

What about the bioavailability [14] of the same compound?
Its bioavailability is 86%.

And the Cmax [2]?
The Cmax was 155 ng/mL.

And the bioavailability [3]?
Its bioavailability is 61%.

And the AUC [4]?
Its AUC is 805 ng·h/mL.

And the Cmax [15]?
Its Cmax is 400 ng/mL.

And the logD [1]?
Its logD is 0.12.

What about the AUC [16] of the same compound?
The AUC was 3090 ng·h/mL.

And the half-life [5]?
Its half-life is 1.5 h.

And the Tmax [19]?
Its Tmax is 0.75 h.

And the Cmax [20]?
Its Cmax is 530 ng/mL.

And the clearance [6]?
The clearance was 37 mL/min/kg.

And the Tmax [22]?
Its Tmax is 4.8 min.

And the Tmax [7]?
Its Tmax is 4.8 min.

And the Cmax [8]?
The Cmax was 300 ng/mL.

What about the AUC [9] of the same compound?
The AUC was 437 ng·h/mL.

And the Vd [10]?
The Vd was 2.4 L/kg.

What about the Tmax [11] of the same compound?
Its Tmax is 3 h.

With CS(=O)(=O)c1ccc(C(=O)N2CCN(c3ccc(OCCCN4CCCCC4)cc3)C(=O)C2)cc1 as the compound, how does the logD [1] read?
Its logD is -1.19.

Which logD [1] does the source give for O=C(c1ccc(F)cc1F)N1CCN(c2ccc(OCCCN3CCCC3)cc2)C(=O)C1 here?
Its logD is -0.45.
